Measurements taken from ChEMBL document CHEMBL3792382, “Synthesis of new secretory phospholipase A2-inhibitory indole containing isoxazole derivatives as anti-inflammatory and anticancer agents” (Eur J Med Chem, 2016).

Columns and labels:
[1] = Partition coefficient, logP of the compound; assay type: physicochemical; details: octanol/water
[2] = Inhibition of human type 2A secretory PLA2 using diheptanoyl thio-PC as substrate after 15 mins by ELISA
Outline: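 Type IIA sPLA2 from a commercial kit was incubated with inhibitor and diheptanoyl thio-PC substrate for 15 min. DTNB was then added and the thiol released by hydrolysis was read at 415 nm. Control wells held no inhibitor. % inhibition = (A control − A test)/A control × 100, and IC50 was taken from the dose-response; ursolic acid served as positive control.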

[3] = Antiproliferative activity against human DU145 cells after 48 hrs by MTT assay; assay type: functional, cell-based; details: DU-145, 48 h
Outline: (§1)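 Cells were grown in RPMI with 10% FCS, penicillin and streptomycin at 37 °C in humidified CO2. They were exposed to a range of concentrations for 48 h, then given MTT for 2 h at 37 °C. Formazan was dissolved in DMSO and absorbance read at 570 nm (reference 620 nm). IC50 was derived from the readings, with doxorubicin as positive control.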

Rattus norvegicus [4] = assay: Antiinflammatory activity against carrageenan-induced paw edema in Wistar albino rat model at 10 mg/kg, po administered 1 hr prior to carrageenan-challenge measured at 3rd hr by plethysmometer; assay type: functional
Outline: (§2)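 Rats were dosed orally 1 h before subplantar injection of 0.1 ml 1% λ-carrageenan in saline into the left hind paw, with saline in the right paw. Vehicle controls received saline 1 ml/kg p.o.; ursolic acid served as positive control. Paw volume was read by mercury plethysmometer before injection and at 1, 2, 3, 4 and 6 h. Results are % edema inhibition versus vehicle, mean ± SEM, n = 3-6, one-way ANOVA.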

Rattus norvegicus [5] = assay: Antiinflammatory activity against carrageenan-induced paw edema in Wistar albino rat model at 10 mg/kg, po administered 1 hr prior to carrageenan-challenge measured at 4th hr by plethysmometer; assay type: functional; outline: as §2
MCF7 = assay: Antiproliferative activity against human MCF7 cells after 48 hrs by MTT assay; assay type: functional, cell-based; details: MCF7, 48 h; outline: as §1

logP [1]	IC50 [2] [µM]	IC50 (MCF7) [µM]	SMILES	IC50 [3] [µM]	inhibition in vivo at 10 mg/kg (Rattus norvegicus [4]) [%]	inhibition in vivo at 10 mg/kg (Rattus norvegicus [5]) [%]
3.83	19.4		Cc1ccc2[nH]cc(CNCc3cc(-c4ccc([N+](=O)[O-])cc4)no3)c2c1			
3.87	27.9		Cc1ccc2[nH]cc(CNCc3cc(-c4ccccc4)no3)c2c1			
3.89	22.7		Cc1ccc(-c2cc(CNCc3c[nH]c4ccccc34)on2)cc1			
	12.6		C[C@H]1[C@H](C)CC[C@]2(C(=O)O)CC[C@]3(C)C(=CC[C@@H]4[C@@]5(C)CC[C@H](O)C(C)(C)[C@@H]5CC[C@]43C)[C@H]12 [URSOLIC ACID]		73	75.2
4.67	27.3		Cc1ccc(-c2cc(CNCc3c[nH]c4ccc(Br)cc34)on2)cc1			
3.92	24.6		COc1ccc(-c2cc(CNCc3c[nH]c4ccc(C)cc34)on2)cc1			
3.44	30.6		c1ccc(-c2cc(CNCc3c[nH]c4ccccc34)on2)cc1			
4.33	21.6		Cc1ccc(-c2cc(CNCc3c[nH]c4ccc(C)cc34)on2)cc1			
4.19	22.4		O=[N+]([O-])c1ccc(-c2cc(CNCc3c[nH]c4ccc(Br)cc34)on2)cc1			

The remaining lines, values behind:

SMILES	logP [1]	IC50 [2] [µM]	IC50 (MCF7) [µM]	IC50 [3] [µM]	inhibition in vivo at 10 mg/kg (Rattus norvegicus [4]) [%]	inhibition in vivo at 10 mg/kg (Rattus norvegicus [5]) [%]
Fc1ccc(-c2cc(CNCc3c[nH]c4ccc(Br)cc34)on2)cc1C(F)(F)F	5.21	17.2				
COc1ccc(-c2cc(CNCc3c[nH]c4ccc(Br)cc34)on2)cc1	4.28	32.6				
COc1cccc2c1C(=O)c1c(O)c3c(c(O)c1C2=O)C[C@@](O)(C(=O)CO)C[C@@H]3O[C@H]1C[C@H](N)[C@H](O)[C@H](C)O1 [DOXORUBICIN]				4.75		
Cc1ccc2[nH]cc(CNCc3cc(-c4ccc(F)c(C(F)(F)F)c4)no3)c2c1	4.85	10.2	10	14.2	75.7	76.5
O=[N+]([O-])c1ccc(-c2cc(CNCc3c[nH]c4ccccc34)on2)cc1	3.4	25.6				
Fc1ccc(-c2cc(CNCc3c[nH]c4ccccc34)on2)cc1C(F)(F)F	4.43	21.5				
COc1ccc(-c2cc(CNCc3c[nH]c4ccccc34)on2)cc1	3.5	18.2				
Brc1ccc2[nH]cc(CNCc3cc(-c4ccccc4)no3)c2c1	4.23	32.5				
